The structures appear in SMILES notation. Like-named read-outs stand apart in the source and are kept apart here.

The text below walks through data of publication PMC12705676 (Scientific Reports, 2025).

In one series the test system is human erythrocytes. The series can be described thus: Hemolysis assay. The format is cell-based. The note with it: for Hemolysis (%): 30 min, 37 °C; for Hemolysis, result in words: 10–300 µg/mL. An outline of the steps: (§1)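 Donor blood was collected in EDTA. RBCs were pelleted at 500 × g for 10 min, washed three times in PBS and resuspended in PBS. Cells were exposed to test compound at 10–300 µg/mL for 30 min at 37 °C with gentle agitation, then spun at 1000 × g for 5 min; supernatant hemoglobin was read at 540 nm. Deionized water defined 100% and PBS 0% hemolysis. Triplicate, three independent repeats.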

The nature of a further series: Hemolysis assay. Conditions: human, washed human red blood cells, Hemolysis (%), 30 min, 37 °C. The format is cell-based, human. An outline of the steps:
as §1

In series [1] the test system is PC-3 (human prostate cancer). The series can be described thus: SRB cytotoxicity assay, PC-3 cells. The format is cell-based. Conditions: read-out: IC50 PC-3. An outline of the steps:
(§2)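 Cells plated at 3 × 10³ per well and left 24 h to attach at 37 °C, 5% CO₂. Test compound at 0–100 µM from ethanol stocks (1% final ethanol) for 72 h. Fixation in TCA (10% final), staining with 0.1% SRB, dye solubilized in 10 mM Tris, A540. Viability relative to 1% ethanol vehicle. IC50 from a four-parameter logistic fit with 95% CI; triplicate, three independent runs, mean ± SD. SI = IC50 in GES-1 divided by IC50 in the cancer line.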

The nature of series [2]: ABTS radical scavenging assay. The format is biochemical. Conditions: concentration to scavenge 50% of radicals, mean ± SD; for IC50: read-out: ABTS IC50. The method, boiled down: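 ABTS radical cation generated by reacting ABTS with potassium persulfate, then diluted to an absorbance of about 0.700 at 732 nm. Test compound at several concentrations was mixed with the ABTS⁺ solution and the fall in absorbance recorded. Percent scavenging was calculated against a solvent control, with ascorbic acid as reference antioxidant. Three independent experiments in triplicate, mean ± SD.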

For series [3], the system named is AGS (human gastric adenocarcinoma). The series can be described thus: SRB cytotoxicity assay, AGS cells. The note with it: for IC50: read-out: IC50 AGS. The format is cell-based. The method, boiled down:
as §2
In general terms: Sulforhodamine B stains cellular protein and so reports cell mass.

Series [4] in a line: DPPH radical scavenging assay. Conditions: concentration to scavenge 50% of radicals, 15 min, mean ± SD. The format is biochemical. An outline of the steps:
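Test compound solutions (5–400 µg/mL, concentration before mixing) were added to 50 µM ethanolic DPPH and kept 15 min at room temperature in the dark, then read at 517 nm. A blank with solvent in place of compound served as control. IC50 came from linear regression of % scavenging against concentration. Three independent experiments in triplicate, mean ± SD.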
In general terms: The DPPH test is a chemical assay of radical scavenging.

Series [5] concerns HT-29 (human colorectal adenocarcinoma). Briefly: SRB cytotoxicity assay, HT-29 cells. The format is cell-based. The note with it: read-out: IC50 HT-29. The method, boiled down:
as §2

In series [6] the test system is GES-1 (healthy gastric epithelial cells). The series can be described thus: SRB cytotoxicity assay, GES-1 non-tumor cells. The note with it: read-out: IC50 GES-1, 72 h treatment, mean ± SD. The format is cell-based, human.
Series [7] deals with mitochondrial membrane permeability of cancer cell line. The series can be described thus: Mitochondrial membrane permeability by flow cytometry. The format is cell-based, human. Conditions: 48 h, Rhodamine 123, flow cytometry. For orientation: Flow cytometry measures light scatter and fluorescence of single cells or particles in a stream.

One may read the IC50 as the concentration that inhibits the measured activity by half. Turning to `CC12CCC(CC1=O)C2(C)C` (stereo not drawn) [Compound 1, camphor, reference compound], the “Hemolysis (%)” value in the series with human erythrocytes (10 µg/mL) came out at 0%; in the series with human erythrocytes (25 µg/mL) it was 0.06%; in the series with human erythrocytes (50 µg/mL), 3.11%; in the series with human erythrocytes (100 µg/mL) it was 4.80%. In the series “Hemolysis assay”, this compound gave a hemolysis at 30 min, 200 µg/mL of 9.67%. Also, the hemolysis at 30 min, 300 µg/mL in “Hemolysis assay” stood at 10.1%. Further, the half-inhibitory concentration (IC50) in series [1] (Homo sapiens, PC-3, 72 h) is > 100 µM; in [2] it was > 2.63 mM; in [3] (Homo sapiens, AGS, 72 h), > 100 µM; in [5] (Homo sapiens, HT-29, 72 h), > 100 µM. Besides, in series [2], the “ABTS IC50” value is “inactive”. The “DPPH IC50” value in series [4] was “inactive”.
On to `CC12CCC(CC1=O)C2(C)C` (stereo not drawn) [Compound 2, camphor, reference compound], for which the “Hemolysis (%)” value is reported as 5.25% in the series on human erythrocytes (10 µg/mL); 6.55% in the series on human erythrocytes (25 µg/mL); 9.61% with human erythrocytes (50 µg/mL); 11.29% with human erythrocytes (100 µg/mL); 16.16% in the series with human erythrocytes (200 µg/mL); 16.62% in the series on human erythrocytes (300 µg/mL). Besides, in the series on human erythrocytes, the “Hemolysis, result in words” value was “concentration dependent increase in hemolysis”. For the same compound, the 50% inhibitory concentration (IC50) is > 100 µM in series [1] (SRB, 72 h treatment, mean ± SD); > 2.63 mM in series [2]; > 100 µM in series [3] (SRB, 72 h treatment, mean ± SD); 322.7 ± 1.7 µM in [6]; > 100 µM in series [5] (SRB, 72 h treatment, mean ± SD). Besides, the “ABTS IC50” value in series [2] is “inactive”. Besides, the “DPPH IC50” value in [4] is “inactive”.
As for `CC1(C)C2CC[C@]1(C)C(=O)/C2=C/c1ccco1` [Compound 3, (1S,3E)-3-[(furan-2-yl)methylidene]-1,7,7-trimethylbicyclo[2.2.1]heptan-2-one], the “Hemolysis, result in words” value with human erythrocytes is reported as “concentration dependent increase in hemolysis”. Besides, the hemolysis at 30 min, 10 µg/mL in the series “Hemolysis assay” (10 µg/mL) was determined as 6.75%. The same compound displayed a hemolysis at 30 min, 25 µg/mL in the series “Hemolysis assay” (25 µg/mL) of 8.31%. In the series “Hemolysis assay” (50 µg/mL), this compound displayed a hemolysis at 30 min, 50 µg/mL of 17.9%. In the series “Hemolysis assay” (100 µg/mL), this compound returned a hemolysis at 30 min, 100 µg/mL of 23.6%. Also, the hemolysis at 30 min, 200 µg/mL in the series “Hemolysis assay” came out at 28.2%. Moreover, the hemolysis at 30 min, 300 µg/mL in the series “Hemolysis assay” stood at 35.3%. Besides, the IC50 in [1] (Homo sapiens, PC-3, 72 h) is > 100 µM; in series [2] it was 0.953 ± 0.0015 mM; in series [3] (Homo sapiens, AGS, 72 h) it was 99.9 ± 0.2 µM; in series [5] (Homo sapiens, HT-29, 72 h), > 100 µM. Further, in series [3] (IC50 in GES-1 / IC50 in AGS), the “Selectivity index (SI) AGS” value is given as 1.85. The “Effect on mitochondrial membrane potential” value in series [7] is on record as “loss of the mitochondrial membrane potential”.
